According to ChEMBL document CHEMBL1649124, “Genetic variability among ampC genes from acinetobacter genomic species 3” (Antimicrob Agents Chemother, 2009):
Converted amounts (≈) assume the structure as drawn. Values belong to the compound of their own block, whether it stands above or below them.

Experiments:
Type in all cases: functional
Acinetobacter pittii [1] = test: Antibacterial activity against Acinetobacter genomosp. 3 isolate 52 by Etest method in presence of cloxacillin and efflux pump inhibitor CCCP
Acinetobacter pittii [2] = test: Antibacterial activity against Acinetobacter genomosp. 3 isolate 90 by Etest method
How it was run: (§1)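 MICs for AG3 clinical isolates were read by Etest following the manufacturer's instructions. Isolates were stored at –80°C in 10% Brucella glycerol broth before testing.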

Acinetobacter pittii [3] = test: Antibacterial activity against Acinetobacter genomosp. 3 isolate 69 by Etest method in presence of cloxacillin; how it was run: as §1
Acinetobacter pittii [4] = test: Antibacterial activity against Acinetobacter genomosp. 3 isolate 67 by Etest method in presence of cloxacillin and efflux pump inhibitor PAN
Acinetobacter pittii [5] = test: Antibacterial activity against Acinetobacter genomosp. 3 isolate 103 by Etest method; how it was run: as §1
Acinetobacter pittii [6] = test: Antibacterial activity against Acinetobacter genomosp. 3 isolate 21 by Etest method in presence of cloxacillin; how it was run: as §1
Acinetobacter pittii [7] = test: Antibacterial activity against Acinetobacter genomosp. 3 isolate 65 by Etest method in presence of cloxacillin and efflux pump inhibitor PAN
Acinetobacter pittii [8] = test: Antibacterial activity against Acinetobacter genomosp. 3 isolate 65 by Etest method in presence of efflux pump inhibitor PAN
Acinetobacter pittii [9] = test: Antibacterial activity against Acinetobacter genomosp. 3 isolate 60 by Etest method in presence of cloxacillin; how it was run: as §1
Acinetobacter pittii [10] = test: Antibacterial activity against Acinetobacter genomosp. 3 isolate 60 by Etest method; how it was run: as §1
Acinetobacter pittii [11] = test: Antibacterial activity against Acinetobacter genomosp. 3 isolate 56 by Etest method in presence of cloxacillin and efflux pump inhibitor CCCP
Escherichia coli [12] = test: Antibacterial activity against Escherichia coli DH5alpha carrying ampC gene of Acinetobacter genomosp. 3 isolate 109 by Etest method
How it was run: (§2)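 E. coli DH5α expressing the AG3 isolate ampC gene, PCR-amplified (high-fidelity system, 28 cycles) and cloned into BamHI/HindIII sites of pBGS18 (kanamycin marker) under the CTX-M-14 β-lactamase promoter. Grown at 37°C in LB, with kanamycin 50 µg/ml when needed. β-Lactam MICs determined by Etest per the manufacturer's instructions.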

Acinetobacter pittii [13] = test: Antibacterial activity against Acinetobacter genomosp. 3 isolate 20 by Etest method in presence of cloxacillin; how it was run: as §1
Escherichia coli [14] = test: Antibacterial activity against Escherichia coli DH5alpha carrying ampC gene of Acinetobacter genomosp. 3 isolate 195 by Etest method; how it was run: as §2
Acinetobacter pittii [15] = test: Antibacterial activity against Acinetobacter genomosp. 3 isolate 52 by Etest method; how it was run: as §1
Acinetobacter pittii [16] = test: Antibacterial activity against Acinetobacter genomosp. 3 isolate 20 by Etest method in presence of cloxacillin and efflux pump inhibitor CCCP
Acinetobacter pittii [17] = test: Antibacterial activity against Acinetobacter genomosp. 3 isolate 21 by Etest method; how it was run: as §1
Acinetobacter pittii [18] = test: Antibacterial activity against Acinetobacter genomosp. 3 isolate 195 by Etest method; how it was run: as §1
Acinetobacter pittii [19] = test: Antibacterial activity against Acinetobacter genomosp. 3 isolate 56 by Etest method in presence of efflux pump inhibitor CCCP
Escherichia coli [20] = test: Antibacterial activity against Escherichia coli DH5alpha carrying ampC gene of Acinetobacter genomosp. 3 isolate 65 by Etest method; how it was run: as §2
Acinetobacter pittii [21] = test: Antibacterial activity against Acinetobacter genomosp. 3 isolate 128 by Etest method in presence of cloxacillin and efflux pump inhibitor PAN
Acinetobacter pittii [22] = test: Antibacterial activity against Acinetobacter genomosp. 3 isolate 103 by Etest method in presence of efflux pump inhibitor CCCP
Acinetobacter pittii [23] = test: Antibacterial activity against Acinetobacter genomosp. 3 isolate 243 by Etest method; how it was run: as §1
Acinetobacter pittii [24] = test: Antibacterial activity against Acinetobacter genomosp. 3 isolate 103 by Etest method in presence of cloxacillin and efflux pump inhibitor PAN
Acinetobacter pittii [25] = test: Antibacterial activity against Acinetobacter genomosp. 3 isolate 65 by Etest method in presence of cloxacillin; how it was run: as §1
Acinetobacter pittii [26] = test: Antibacterial activity against Acinetobacter genomosp. 3 isolate 69 by Etest method; how it was run: as §1
Acinetobacter pittii [27] = test: Antibacterial activity against Acinetobacter genomosp. 3 isolate 109 by Etest method in presence of cloxacillin and efflux pump inhibitor CCCP
Acinetobacter pittii [28] = test: Antibacterial activity against Acinetobacter genomosp. 3 isolate 69 by Etest method in presence of cloxacillin and efflux pump inhibitor CCCP
Acinetobacter pittii [29] = test: Antibacterial activity against Acinetobacter genomosp. 3 isolate 14 by Etest method in presence of efflux pump inhibitor CCCP
Acinetobacter pittii [30] = test: Antibacterial activity against Acinetobacter genomosp. 3 isolate 14 by Etest method in presence of cloxacillin; how it was run: as §1
Acinetobacter pittii [31] = test: Antibacterial activity against Acinetobacter genomosp. 3 isolate 90 by Etest method in presence of cloxacillin and efflux pump inhibitor PAN
Escherichia coli [32] = test: Antibacterial activity against Escherichia coli DH5alpha carrying ampC gene of Acinetobacter genomosp. 3 isolate 20 by Etest method; how it was run: as §2
Acinetobacter pittii [33] = test: Antibacterial activity against Acinetobacter genomosp. 3 isolate 21 by Etest method in presence of cloxacillin and efflux pump inhibitor CCCP
Acinetobacter pittii [34] = test: Antibacterial activity against Acinetobacter genomosp. 3 isolate 60 by Etest method in presence of cloxacillin and efflux pump inhibitor CCCP
Acinetobacter pittii [35] = test: Antibacterial activity against Acinetobacter genomosp. 3 isolate 109 by Etest method in presence of cloxacillin and efflux pump inhibitor PAN
Acinetobacter pittii [36] = test: Antibacterial activity against Acinetobacter genomosp. 3 isolate 60 by Etest method in presence of cloxacillin and efflux pump inhibitor PAN
Acinetobacter pittii [37] = test: Antibacterial activity against Acinetobacter genomosp. 3 isolate 56 by Etest method in presence of cloxacillin and efflux pump inhibitor PAN
Acinetobacter pittii [38] = test: Antibacterial activity against Acinetobacter genomosp. 3 isolate 20 by Etest method in presence of cloxacillin and efflux pump inhibitor PAN
Acinetobacter pittii [39] = test: Antibacterial activity against Acinetobacter genomosp. 3 isolate 103 by Etest method in presence of cloxacillin; how it was run: as §1
Acinetobacter pittii [40] = test: Antibacterial activity against Acinetobacter genomosp. 3 isolate 195 by Etest method in presence of efflux pump inhibitor CCCP
Acinetobacter pittii [41] = test: Antibacterial activity against Acinetobacter genomosp. 3 isolate 128 by Etest method in presence of cloxacillin and efflux pump inhibitor CCCP
Acinetobacter pittii [42] = test: Antibacterial activity against Acinetobacter genomosp. 3 isolate 52 by Etest method in presence of cloxacillin; how it was run: as §1
Acinetobacter pittii [43] = test: Antibacterial activity against Acinetobacter genomosp. 3 isolate 21 by Etest method in presence of efflux pump inhibitor CCCP
Acinetobacter pittii [44] = test: Antibacterial activity against Acinetobacter genomosp. 3 isolate 90 by Etest method in presence of efflux pump inhibitor PAN
Escherichia coli [45] = test: Antibacterial activity against Escherichia coli DH5alpha carrying ampC gene of Acinetobacter genomosp. 3 isolate 103 by Etest method; how it was run: as §2
Acinetobacter pittii [46] = test: Antibacterial activity against Acinetobacter genomosp. 3 isolate 14 by Etest method in presence of cloxacillin and efflux pump inhibitor PAN
Acinetobacter pittii [47] = test: Antibacterial activity against Acinetobacter genomosp. 3 isolate 67 by Etest method in presence of cloxacillin; how it was run: as §1
Acinetobacter pittii [48] = test: Antibacterial activity against Acinetobacter genomosp. 3 isolate 20 by Etest method; how it was run: as §1
Acinetobacter pittii [49] = test: Antibacterial activity against Acinetobacter genomosp. 3 isolate 21 by Etest method in presence of efflux pump inhibitor PAN
Acinetobacter pittii [50] = test: Antibacterial activity against Acinetobacter genomosp. 3 isolate 195 by Etest method in presence of efflux pump inhibitor PAN

Compound: C[C@@H](O)[C@H]1C(=O)N2C(C(=O)O)=C(S[C@@H]3CN[C@H](C(=O)N(C)C)C3)[C@H](C)[C@H]12 [MEROPENEM]
MIC (Acinetobacter pittii [1]): 0.094 µg/mL
MIC (Acinetobacter pittii [2]): 0.75 µg/mL (≈ 1.96 µM)
MIC (Acinetobacter pittii [3]): 0.19 µg/mL
MIC (Acinetobacter pittii [4]): 0.25 µg/mL
MIC (Acinetobacter pittii [5]): 3 µg/mL (≈ 7.82 µM)
MIC (Acinetobacter pittii [6]): 0.5 µg/mL
MIC (Acinetobacter pittii [7]): 0.38 µg/mL
MIC (Acinetobacter pittii [8]): 0.25 µg/mL
MIC (Acinetobacter pittii [9]): 0.75 µg/mL
MIC (Acinetobacter pittii [10]): 0.75 µg/mL (≈ 1.96 µM)
MIC (Acinetobacter pittii [11]): 0.125 µg/mL
MIC (Escherichia coli [12]): 0.032 µg/mL (≈ 0.0834 µM)
MIC (Acinetobacter pittii [13]): 3 µg/mL
MIC (Escherichia coli [14]): 0.032 µg/mL (≈ 0.0834 µM)
MIC (Acinetobacter pittii [15]): 0.5 µg/mL (≈ 1.3 µM)
MIC (Acinetobacter pittii [16]): 1.5 µg/mL
MIC (Acinetobacter pittii [17]): 1 µg/mL (≈ 2.61 µM)
MIC (Acinetobacter pittii [18]): 1 µg/mL (≈ 2.61 µM)
MIC (Acinetobacter pittii [19]): 0.25 µg/mL
MIC (Escherichia coli [20]): 0.023 µg/mL (≈ 0.06 µM)
MIC (Acinetobacter pittii [21]): 0.19 µg/mL
MIC (Acinetobacter pittii [22]): 1 µg/mL
MIC (Acinetobacter pittii [23]): 0.25 µg/mL (≈ 0.652 µM)
MIC (Acinetobacter pittii [24]): 0.75 µg/mL
MIC (Acinetobacter pittii [25]): 0.19 µg/mL
MIC (Acinetobacter pittii [26]): 0.25 µg/mL (≈ 0.652 µM)
MIC (Acinetobacter pittii [27]): 0.19 µg/mL
MIC (Acinetobacter pittii [28]): 0.19 µg/mL
MIC (Acinetobacter pittii [29]): 0.25 µg/mL
MIC (Acinetobacter pittii [30]): 0.25 µg/mL
MIC (Acinetobacter pittii [31]): 0.25 µg/mL
MIC (Escherichia coli [32]): 0.023 µg/mL (≈ 0.06 µM)
MIC (Acinetobacter pittii [33]): 0.25 µg/mL
MIC (Acinetobacter pittii [34]): 0.25 µg/mL
MIC (Acinetobacter pittii [35]): 0.38 µg/mL
MIC (Acinetobacter pittii [36]): 0.75 µg/mL
MIC (Acinetobacter pittii [37]): 0.38 µg/mL
MIC (Acinetobacter pittii [38]): 3 µg/mL
MIC (Acinetobacter pittii [39]): 1.5 µg/mL
MIC (Acinetobacter pittii [40]): 0.5 µg/mL
MIC (Acinetobacter pittii [41]): 0.094 µg/mL
MIC (Acinetobacter pittii [42]): 0.19 µg/mL
MIC (Acinetobacter pittii [43]): 0.5 µg/mL
MIC (Acinetobacter pittii [44]): 0.38 µg/mL
MIC (Escherichia coli [45]): 0.023 µg/mL (≈ 0.06 µM)
MIC (Acinetobacter pittii [46]): 0.38 µg/mL
MIC (Acinetobacter pittii [47]): 0.25 µg/mL
MIC (Acinetobacter pittii [48]): 6 µg/mL (≈ 15.6 µM)
MIC (Acinetobacter pittii [49]): 0.47 µg/mL
MIC (Acinetobacter pittii [50]): 1 µg/mL

MIC (Acinetobacter pittii [1]): 12 µg/mL
MIC (Acinetobacter pittii [2]): > 256 µg/mL
MIC (Acinetobacter pittii [3]): > 256 µg/mL
MIC (Acinetobacter pittii [4]): 128 µg/mL
MIC (Acinetobacter pittii [5]): > 256 µg/mL
MIC (Acinetobacter pittii [6]): > 256 µg/mL
MIC (Acinetobacter pittii [7]): 128 µg/mL
MIC (Acinetobacter pittii [8]): > 256 µg/mL
MIC (Acinetobacter pittii [9]): > 256 µg/mL
MIC (Acinetobacter pittii [10]): > 256 µg/mL
MIC (Acinetobacter pittii [11]): 16 µg/mL
MIC (Escherichia coli [12]): > 256 µg/mL
MIC (Acinetobacter pittii [13]): > 256 µg/mL
MIC (Escherichia coli [14]): > 256 µg/mL
MIC (Acinetobacter pittii [15]): > 256 µg/mL
MIC (Acinetobacter pittii [16]): 24 µg/mL
MIC (Acinetobacter pittii [17]): > 256 µg/mL
MIC (Acinetobacter pittii [18]): > 256 µg/mL
MIC (Acinetobacter pittii [19]): 96 µg/mL
MIC (Escherichia coli [20]): 192 µg/mL (≈ 484 µM)
MIC (Acinetobacter pittii [21]): 48 µg/mL
MIC (Acinetobacter pittii [22]): > 256 µg/mL
MIC (Acinetobacter pittii [23]): > 256 µg/mL
MIC (Acinetobacter pittii [24]): 192 µg/mL
MIC (Acinetobacter pittii [25]): 128 µg/mL
MIC (Acinetobacter pittii [26]): > 256 µg/mL
MIC (Acinetobacter pittii [27]): 24 µg/mL
MIC (Acinetobacter pittii [28]): 24 µg/mL
MIC (Acinetobacter pittii [29]): > 256 µg/mL
MIC (Acinetobacter pittii [30]): 128 µg/mL
MIC (Acinetobacter pittii [31]): 64 µg/mL
MIC (Escherichia coli [32]): > 256 µg/mL
MIC (Acinetobacter pittii [33]): 48 µg/mL
MIC (Acinetobacter pittii [34]): 28 µg/mL
MIC (Acinetobacter pittii [35]): 128 µg/mL
MIC (Acinetobacter pittii [36]): > 256 µg/mL
MIC (Acinetobacter pittii [37]): > 256 µg/mL
MIC (Acinetobacter pittii [38]): > 256 µg/mL
MIC (Acinetobacter pittii [39]): 192 µg/mL
MIC (Acinetobacter pittii [40]): > 256 µg/mL
MIC (Acinetobacter pittii [41]): 32 µg/mL
MIC (Acinetobacter pittii [42]): > 256 µg/mL
MIC (Acinetobacter pittii [43]): > 256 µg/mL
MIC (Acinetobacter pittii [44]): > 256 µg/mL
MIC (Escherichia coli [45]): > 256 µg/mL
MIC (Acinetobacter pittii [46]): 128 µg/mL
MIC (Acinetobacter pittii [47]): 128 µg/mL
MIC (Acinetobacter pittii [48]): > 256 µg/mL
MIC (Acinetobacter pittii [49]): > 256 µg/mL
MIC (Acinetobacter pittii [50]): > 256 µg/mL
Compound: CC(=O)OCC1=C(C(=O)O)N2C(=O)[C@@H](NC(=O)Cc3cccs3)[C@H]2SC1 [CEPHALOTHIN]
